Experiments:
Lipid bilayer [1] = assay: Binding affinity to DPH-PA probe-labeled DMPG liposomes assessed as main phase transition temperature at 30 uM by steady-state fluorescence anisotrope (reference value: 23.9 +/- 0.3 degC); conditions: Microsome
Lipid bilayer [2] = assay: Binding affinity to DPH probe-labeled DMPG liposomes assessed as main phase transition temperature at 30 uM by steady-state fluorescence anisotrope (reference value: 24.1 +/- 0.5 degC)
Lipid bilayer [3] = assay: Binding affinity to DPH-PA probe-labeled DMPC liposomes assessed as main phase transition temperature at 30 uM by steady-state fluorescence anisotrope (reference value: 24.6 +/- 0.3 degC); conditions: Microsome
Lipid bilayer [4] = assay: Binding affinity to DPH probe-labeled DMPC liposomes assessed as main phase transition temperature at 30 uM by steady-state fluorescence anisotrope (reference value: 24.4 +/- 0.2 degC)
Lipid bilayer [5] = assay: Binding affinity to DPH-PA probe-labeled DMPG liposomes assessed as binding constant by fluorescence quenching assay
How it was run: (§1)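 LUVs (100 nm extrusion) of DMPC or DMPG at 500 μM total lipid in HEPES 0.01 M, I = 0.1 M (NaCl), pH 7.4, labelled with DPH or DPH-PA (probe:lipid 1:300). Drug (0–27 μM) incubated 30 min at 37.0 °C in the dark. Steady-state intensity (ex 357/360, em 427/430 nm) and lifetime read, corrected for quencher absorbance. Membrane drug concentration taken from Kp. Stern–Volmer constants obtained at 37.0 and 42.0 °C.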

Lipid bilayer [6] = assay: Binding affinity to DPH probe-labeled DMPG liposomes assessed as binding constant by fluorescence quenching assay; how it was run: as §1
Lipid bilayer [7] = assay: Binding affinity to DPH-PA probe-labeled DMPC liposomes assessed as binding constant by fluorescence quenching assay; how it was run: as §1
[8] = Drug localization in DPH-PA probe-labeled DMPG liposomes at 42 +/- 0.1 degC by fluorescence quenching; format: physicochemical; how it was run: as §1
Lipid bilayer [9] = assay: Binding affinity to DPH probe-labeled DMPC liposomes assessed as binding constant by fluorescence quenching assay; how it was run: as §1
[10] = Drug localization in DPH-PA probe-labeled DMPC liposomes at 42 +/- 0.1 degC by fluorescence quenching; format: physicochemical; how it was run: as §1
[11] = Drug localization in DPH probe-labeled DMPG liposomes at 42 +/- 0.1 degC by fluorescence quenching; format: physicochemical; how it was run: as §1
[12] = Drug localization in DPH probe-labeled DMPC liposomes at 42 +/- 0.1 degC by fluorescence quenching; format: physicochemical; how it was run: as §1
[13] = Drug localization in DPH probe-labeled DMPG liposomes at 37 +/- 0.1 degC by fluorescence quenching; format: physicochemical; how it was run: as §1
[14] = Drug localization in DPH-PA probe-labeled DMPG liposomes at 37 +/- 0.1 degC by fluorescence quenching; format: physicochemical; how it was run: as §1
[15] = Drug localization in DPH probe-labeled DMPC liposomes at 37 +/- 0.1 degC by fluorescence quenching; format: physicochemical; how it was run: as §1
[16] = Drug localization in DPH-PA probe-labeled DMPC liposomes at 37 +/- 0.1 degC by fluorescence quenching; format: physicochemical; how it was run: as §1

Tm (Lipid bilayer [1]): 24.2 °C
Tm (Lipid bilayer [2]): 24.4 °C
Tm (Lipid bilayer [3]): 24.5 °C
Tm (Lipid bilayer [4]): 24.5 °C
Kq (Lipid bilayer [5]): 2.6e+10 M⁻¹ s⁻¹
Kq (Lipid bilayer [6]): 1.9e+10 M⁻¹ s⁻¹
Kq (Lipid bilayer [7]): 2.9e+10 M⁻¹ s⁻¹
KSV [8]: 121 M⁻¹
Kq (Lipid bilayer [9]): 2.7e+10 M⁻¹ s⁻¹
KSV [10]: 76 M⁻¹
KSV [11]: 132 M⁻¹
KSV [12]: 156 M⁻¹
KSV [13]: 167 M⁻¹
KSV [14]: 181 M⁻¹
KSV [15]: 216 M⁻¹
KSV [16]: 165 M⁻¹
SMILES: CO[C@H]1/C=C/O[C@@]2(C)Oc3c(C)c(O)c4c(c3C2=O)C2=NC3(CCN(CC(C)C)CC3)NC2=C(NC(=O)/C(C)=C\C=C\[C@H](C)[C@H](O)[C@@H](C)[C@@H](O)[C@@H](C)[C@H](OC(C)=O)[C@@H]1C)C4=O [RIFABUTIN]
